The record followed here is ChEMBL document CHEMBL4311956, “A Qualified Success: Discovery of a New Series of ATAD2 Bromodomain Inhibitors with a Novel Binding Mode Using High-Throughput Screening and Hit Qualification” (J Med Chem, 2019).

The target of assay [1] is Bromodomain-containing protein 7 (Homo sapiens, UniProt Q9NPI1). The assay is described as follows: Inhibition of BRD7 (unknown origin) by TR-FRET assay. (Time-resolved FRET reads energy transfer from a long-lived donor to a nearby acceptor.)
In assay [2] the target is T1, ATPase family AAA domain-containing protein 2 (Homo sapiens, UniProt Q6PL18).
T1 sequence (Q6PL18 whole entry): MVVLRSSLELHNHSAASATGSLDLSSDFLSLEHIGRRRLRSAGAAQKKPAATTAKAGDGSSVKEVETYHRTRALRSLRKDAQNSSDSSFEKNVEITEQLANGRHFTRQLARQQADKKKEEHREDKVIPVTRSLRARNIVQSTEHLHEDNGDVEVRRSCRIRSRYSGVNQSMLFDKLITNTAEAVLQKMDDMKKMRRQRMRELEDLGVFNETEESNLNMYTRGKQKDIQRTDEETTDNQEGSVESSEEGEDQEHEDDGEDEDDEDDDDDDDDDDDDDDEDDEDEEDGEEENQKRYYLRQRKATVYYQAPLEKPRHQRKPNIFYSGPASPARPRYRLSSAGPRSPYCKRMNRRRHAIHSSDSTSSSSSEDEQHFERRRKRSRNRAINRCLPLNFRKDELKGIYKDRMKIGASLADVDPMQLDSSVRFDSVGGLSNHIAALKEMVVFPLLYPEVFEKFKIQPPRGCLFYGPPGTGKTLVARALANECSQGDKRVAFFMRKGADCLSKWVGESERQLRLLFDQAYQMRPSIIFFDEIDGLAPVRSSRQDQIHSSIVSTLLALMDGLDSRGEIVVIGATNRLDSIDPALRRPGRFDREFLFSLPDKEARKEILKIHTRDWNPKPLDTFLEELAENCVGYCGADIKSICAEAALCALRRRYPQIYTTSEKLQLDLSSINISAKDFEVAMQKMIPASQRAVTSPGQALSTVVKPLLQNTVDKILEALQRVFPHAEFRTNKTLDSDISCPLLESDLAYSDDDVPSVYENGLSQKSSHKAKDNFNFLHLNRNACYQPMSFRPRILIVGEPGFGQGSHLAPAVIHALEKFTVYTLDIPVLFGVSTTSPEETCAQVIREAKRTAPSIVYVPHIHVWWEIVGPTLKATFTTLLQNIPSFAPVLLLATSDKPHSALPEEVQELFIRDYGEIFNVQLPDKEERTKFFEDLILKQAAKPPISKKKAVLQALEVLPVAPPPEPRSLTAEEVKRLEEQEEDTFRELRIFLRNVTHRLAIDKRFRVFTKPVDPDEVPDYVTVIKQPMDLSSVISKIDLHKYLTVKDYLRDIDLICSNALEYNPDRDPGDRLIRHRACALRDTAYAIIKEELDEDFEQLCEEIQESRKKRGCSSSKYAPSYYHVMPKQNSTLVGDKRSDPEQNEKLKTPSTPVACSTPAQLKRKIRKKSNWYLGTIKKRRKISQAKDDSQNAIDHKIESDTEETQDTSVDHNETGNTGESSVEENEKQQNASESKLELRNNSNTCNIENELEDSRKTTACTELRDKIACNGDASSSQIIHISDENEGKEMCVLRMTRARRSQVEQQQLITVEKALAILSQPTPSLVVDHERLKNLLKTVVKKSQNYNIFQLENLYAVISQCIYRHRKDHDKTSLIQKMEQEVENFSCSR
In words: Displacement of SGRG-K(Ac)-GG-K(Ac)-GLG-K(Ac)-GGAKRHRKV-biotin) from His6/FLAG-tagged TEV fused ATAD2 bromodomain (981 to 1121 residues) (unknown origin) expressed in Escherichia coli BL21(DE3) cells after 30 mins by TR-FRET assay.

Assay [3] concerns the target Bromodomain-containing protein 4 (Homo sapiens, UniProt O60885, Y390A). In words: Displacement of Alexa Fluor 647 labelled ligand from His6-tagged BRD4 BD1 (1 to 477 residues)/BD2 Y390A mutant (unknown origin) after 30 mins by TR-FRET assay. In outline:
(§1)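 BET selectivity by TR-FRET fluoroligand displacement. Uses tandem BET bromodomain constructs carrying a mutation in the non-assayed bromodomain.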

The target in assay [4] is Bromodomain-containing protein 4 (Homo sapiens, UniProt O60885, Y97A). The assay is described as follows: Displacement of Alexa Fluor 647 labelled ligand from His6-tagged BRD4 BD2 (1 to 477 residues)/BD1 Y97A mutant (unknown origin) after 30 mins by TR-FRET assay. In outline: as §1
Assay [5] concerns the target ATPase family AAA domain-containing protein 2B (Homo sapiens, UniProt Q9ULI0). The assay is described as follows: Displacement of biotinylated H4 peptide from ATAD2B bromodomain (unknown origin) by TR-FRET assay.
For assay [6], the target named is Bromodomain-containing protein 2 (Homo sapiens, UniProt P25440, Y386A). The assay is described as follows: Displacement of Alexa Fluor 647 labelled ligand from His6-tagged BRD2 BD1 (1 to 473 residues)/BD2 Y386A mutant (unknown origin) after 30 mins by TR-FRET assay. In outline:
as §1

In assay [7] the target is Bromodomain-containing protein 3 (Homo sapiens, UniProt Q15059, Y348A). The assay is described as follows: Displacement of Alexa Fluor 647 labelled ligand from His6-tagged BRD3 BD1(1 to 435 residues)/BD2 Y348A mutant (unknown origin) after 30 mins by TR-FRET assay. In outline: as §1
The target of assay [8] is Bromodomain testis-specific protein (Homo sapiens, UniProt Q58F21, Y309A). The assay is described as follows: Displacement of Alexa Fluor 647 labelled ligand from His6/FLAG-tagged TEV fused BRDT BD1(1 to 397 residues)/BD2 Y309A mutant (unknown origin) after 30 mins by TR-FRET assay. In outline: as §1
Assay [9] has as its target Bromodomain testis-specific protein (Homo sapiens, UniProt Q58F21, Y66A). The assay is described as follows: Displacement of Alexa Fluor 647 labelled ligand from His6/FLAG-tagged TEV fused BRDT BD2(1 to 397 residues)/[…] mutant (unknown origin) after 30 mins by TR-FRET assay. In outline:
as §1

For assay [10], the target named is Bromodomain-containing protein 9 (Homo sapiens, UniProt Q9H8M2). The assay is described as follows: Inhibition of BRD9 (unknown origin) by TR-FRET assay.
For another assay, the target named is Peregrin (Homo sapiens, UniProt P55201). In words: Inhibition of BRPF1 (unknown origin) by TR-FRET assay.
Chain of Peregrin (P55201 whole entry): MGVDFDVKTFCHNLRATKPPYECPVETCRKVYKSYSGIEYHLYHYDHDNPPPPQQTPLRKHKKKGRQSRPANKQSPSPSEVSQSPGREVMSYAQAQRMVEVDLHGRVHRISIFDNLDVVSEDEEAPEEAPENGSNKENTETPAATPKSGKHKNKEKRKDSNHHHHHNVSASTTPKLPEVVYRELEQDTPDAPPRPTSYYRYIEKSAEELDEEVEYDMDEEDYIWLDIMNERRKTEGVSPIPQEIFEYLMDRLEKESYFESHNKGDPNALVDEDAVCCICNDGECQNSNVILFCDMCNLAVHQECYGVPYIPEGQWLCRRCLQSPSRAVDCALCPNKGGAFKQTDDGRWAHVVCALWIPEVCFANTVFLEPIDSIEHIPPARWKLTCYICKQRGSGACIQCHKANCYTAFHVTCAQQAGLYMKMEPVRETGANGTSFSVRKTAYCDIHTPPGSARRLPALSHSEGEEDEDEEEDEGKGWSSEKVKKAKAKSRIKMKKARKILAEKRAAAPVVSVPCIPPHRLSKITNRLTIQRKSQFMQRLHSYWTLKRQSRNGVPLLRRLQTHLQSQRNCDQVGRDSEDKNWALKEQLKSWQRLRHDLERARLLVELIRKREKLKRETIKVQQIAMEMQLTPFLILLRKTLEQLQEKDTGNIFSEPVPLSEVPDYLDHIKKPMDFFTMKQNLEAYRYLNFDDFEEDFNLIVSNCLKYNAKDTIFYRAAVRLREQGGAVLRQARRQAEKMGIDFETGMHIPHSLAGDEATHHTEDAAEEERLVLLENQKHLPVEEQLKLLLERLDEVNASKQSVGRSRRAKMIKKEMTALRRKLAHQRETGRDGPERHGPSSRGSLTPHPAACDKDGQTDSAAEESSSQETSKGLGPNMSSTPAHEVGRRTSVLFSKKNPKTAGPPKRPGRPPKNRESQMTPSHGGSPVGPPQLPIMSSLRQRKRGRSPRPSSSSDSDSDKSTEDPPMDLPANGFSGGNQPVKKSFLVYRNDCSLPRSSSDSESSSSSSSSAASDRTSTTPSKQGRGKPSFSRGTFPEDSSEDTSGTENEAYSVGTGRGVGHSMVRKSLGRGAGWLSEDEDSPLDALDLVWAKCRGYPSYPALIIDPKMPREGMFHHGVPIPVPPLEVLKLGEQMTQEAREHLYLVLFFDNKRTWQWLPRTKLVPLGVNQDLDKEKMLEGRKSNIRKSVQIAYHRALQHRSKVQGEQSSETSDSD
Assay [11] has as its target Bromodomain-containing protein 1 (Homo sapiens, UniProt O95696). In words: Inhibition of BRPF2 (unknown origin) by TR-FRET assay.
In assay [12] the target is Chromatin remodeling regulator CECR2 (Homo sapiens, UniProt Q9BXF3). The assay is described as follows: Inhibition of CECR2 (unknown origin) by TR-FRET assay.
In another assay the target is CREB-binding protein (Homo sapiens, UniProt Q92793). The assay is described as follows: Inhibition of CREBBP (unknown origin) by TR-FRET assay.
Chain of CREB-binding protein (Q92793 whole entry, the tested form may be a part): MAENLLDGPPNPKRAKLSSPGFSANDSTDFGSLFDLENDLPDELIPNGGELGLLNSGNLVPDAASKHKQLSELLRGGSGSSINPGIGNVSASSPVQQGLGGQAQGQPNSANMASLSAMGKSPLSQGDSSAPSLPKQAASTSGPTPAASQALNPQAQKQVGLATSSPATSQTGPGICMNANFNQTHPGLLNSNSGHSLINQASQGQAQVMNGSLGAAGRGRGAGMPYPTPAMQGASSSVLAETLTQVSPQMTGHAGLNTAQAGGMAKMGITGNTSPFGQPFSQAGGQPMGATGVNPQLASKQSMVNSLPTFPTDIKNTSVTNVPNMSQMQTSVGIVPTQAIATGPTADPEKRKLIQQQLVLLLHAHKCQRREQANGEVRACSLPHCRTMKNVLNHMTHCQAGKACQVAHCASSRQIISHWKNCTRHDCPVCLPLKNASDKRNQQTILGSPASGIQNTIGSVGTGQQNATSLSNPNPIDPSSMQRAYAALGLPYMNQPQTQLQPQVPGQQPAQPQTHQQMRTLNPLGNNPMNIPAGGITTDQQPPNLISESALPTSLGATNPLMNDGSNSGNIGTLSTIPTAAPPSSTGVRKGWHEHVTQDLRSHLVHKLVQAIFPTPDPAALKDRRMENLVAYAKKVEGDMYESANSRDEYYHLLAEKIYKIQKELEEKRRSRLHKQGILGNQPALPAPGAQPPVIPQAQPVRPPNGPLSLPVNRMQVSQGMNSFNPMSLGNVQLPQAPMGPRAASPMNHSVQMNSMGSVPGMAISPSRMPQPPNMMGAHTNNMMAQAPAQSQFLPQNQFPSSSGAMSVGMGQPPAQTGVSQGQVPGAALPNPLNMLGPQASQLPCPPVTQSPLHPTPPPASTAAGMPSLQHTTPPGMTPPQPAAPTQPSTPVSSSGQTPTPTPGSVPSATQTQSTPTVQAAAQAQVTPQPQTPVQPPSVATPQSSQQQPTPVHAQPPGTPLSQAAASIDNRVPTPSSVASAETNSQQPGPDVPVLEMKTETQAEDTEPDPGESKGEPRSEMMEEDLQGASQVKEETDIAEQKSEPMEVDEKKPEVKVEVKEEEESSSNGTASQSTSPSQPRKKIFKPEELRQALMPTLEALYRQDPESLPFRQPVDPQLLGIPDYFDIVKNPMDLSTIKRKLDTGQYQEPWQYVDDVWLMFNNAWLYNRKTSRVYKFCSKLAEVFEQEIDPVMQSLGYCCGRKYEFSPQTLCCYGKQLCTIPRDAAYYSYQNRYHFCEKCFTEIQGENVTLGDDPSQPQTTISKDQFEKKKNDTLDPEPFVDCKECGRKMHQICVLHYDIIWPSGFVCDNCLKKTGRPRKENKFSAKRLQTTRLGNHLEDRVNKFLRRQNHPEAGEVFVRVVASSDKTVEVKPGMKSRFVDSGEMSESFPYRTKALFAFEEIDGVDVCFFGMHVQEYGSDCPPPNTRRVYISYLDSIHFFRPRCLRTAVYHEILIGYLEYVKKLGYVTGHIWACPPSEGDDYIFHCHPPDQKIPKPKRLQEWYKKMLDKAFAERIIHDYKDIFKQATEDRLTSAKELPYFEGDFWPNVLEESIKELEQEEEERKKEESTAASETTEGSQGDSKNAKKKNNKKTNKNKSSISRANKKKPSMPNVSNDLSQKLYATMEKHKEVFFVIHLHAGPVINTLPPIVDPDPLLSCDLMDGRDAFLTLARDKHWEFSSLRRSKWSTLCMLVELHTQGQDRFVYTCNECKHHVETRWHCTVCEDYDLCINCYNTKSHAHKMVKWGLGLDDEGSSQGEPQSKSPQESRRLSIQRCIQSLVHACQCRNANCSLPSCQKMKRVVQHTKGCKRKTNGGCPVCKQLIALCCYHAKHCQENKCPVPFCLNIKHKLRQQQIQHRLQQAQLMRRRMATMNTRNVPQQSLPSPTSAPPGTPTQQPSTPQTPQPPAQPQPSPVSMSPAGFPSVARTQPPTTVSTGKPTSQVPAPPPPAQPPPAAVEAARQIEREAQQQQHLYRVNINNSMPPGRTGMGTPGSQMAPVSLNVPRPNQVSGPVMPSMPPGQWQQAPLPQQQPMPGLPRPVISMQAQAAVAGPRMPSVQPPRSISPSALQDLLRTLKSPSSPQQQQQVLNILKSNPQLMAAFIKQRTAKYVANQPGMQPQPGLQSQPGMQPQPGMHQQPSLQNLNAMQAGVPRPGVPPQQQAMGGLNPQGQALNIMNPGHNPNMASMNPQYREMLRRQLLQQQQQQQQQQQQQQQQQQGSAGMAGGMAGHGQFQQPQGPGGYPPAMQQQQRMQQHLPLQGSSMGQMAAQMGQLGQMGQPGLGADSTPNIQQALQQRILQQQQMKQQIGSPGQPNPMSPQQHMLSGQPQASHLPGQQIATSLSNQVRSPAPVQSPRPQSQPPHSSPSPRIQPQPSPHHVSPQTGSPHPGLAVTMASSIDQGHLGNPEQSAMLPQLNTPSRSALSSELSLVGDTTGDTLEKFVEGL
For assay [13], the species on record is Homo sapiens. The assay is described as follows: Selectivity ratio, ratio of inhibition of CECR2 (unknown origin) to displacement of SGRG-K(Ac)-GG-K(Ac)-GLG-K(Ac)-GGAKRHRKV-biotin) from His6/FLAG-tagged TEV fused ATAD2 bromodomain (981 to 1121 residues) expressed in Escherichia coli BL21(DE3) cells.
Assay [14] is filed under the species Homo sapiens. The assay is described as follows: Selectivity ratio, ratio of inhibition of TAF1 BD2 (unknown origin) to Displacement of biotinylated H4 peptide from ATAD2B bromodomain (unknown origin) by TR-FRET assay.

Chain of ATPase family AAA domain-containing protein 2B (Q9ULI0 whole entry, the tested form may be a part): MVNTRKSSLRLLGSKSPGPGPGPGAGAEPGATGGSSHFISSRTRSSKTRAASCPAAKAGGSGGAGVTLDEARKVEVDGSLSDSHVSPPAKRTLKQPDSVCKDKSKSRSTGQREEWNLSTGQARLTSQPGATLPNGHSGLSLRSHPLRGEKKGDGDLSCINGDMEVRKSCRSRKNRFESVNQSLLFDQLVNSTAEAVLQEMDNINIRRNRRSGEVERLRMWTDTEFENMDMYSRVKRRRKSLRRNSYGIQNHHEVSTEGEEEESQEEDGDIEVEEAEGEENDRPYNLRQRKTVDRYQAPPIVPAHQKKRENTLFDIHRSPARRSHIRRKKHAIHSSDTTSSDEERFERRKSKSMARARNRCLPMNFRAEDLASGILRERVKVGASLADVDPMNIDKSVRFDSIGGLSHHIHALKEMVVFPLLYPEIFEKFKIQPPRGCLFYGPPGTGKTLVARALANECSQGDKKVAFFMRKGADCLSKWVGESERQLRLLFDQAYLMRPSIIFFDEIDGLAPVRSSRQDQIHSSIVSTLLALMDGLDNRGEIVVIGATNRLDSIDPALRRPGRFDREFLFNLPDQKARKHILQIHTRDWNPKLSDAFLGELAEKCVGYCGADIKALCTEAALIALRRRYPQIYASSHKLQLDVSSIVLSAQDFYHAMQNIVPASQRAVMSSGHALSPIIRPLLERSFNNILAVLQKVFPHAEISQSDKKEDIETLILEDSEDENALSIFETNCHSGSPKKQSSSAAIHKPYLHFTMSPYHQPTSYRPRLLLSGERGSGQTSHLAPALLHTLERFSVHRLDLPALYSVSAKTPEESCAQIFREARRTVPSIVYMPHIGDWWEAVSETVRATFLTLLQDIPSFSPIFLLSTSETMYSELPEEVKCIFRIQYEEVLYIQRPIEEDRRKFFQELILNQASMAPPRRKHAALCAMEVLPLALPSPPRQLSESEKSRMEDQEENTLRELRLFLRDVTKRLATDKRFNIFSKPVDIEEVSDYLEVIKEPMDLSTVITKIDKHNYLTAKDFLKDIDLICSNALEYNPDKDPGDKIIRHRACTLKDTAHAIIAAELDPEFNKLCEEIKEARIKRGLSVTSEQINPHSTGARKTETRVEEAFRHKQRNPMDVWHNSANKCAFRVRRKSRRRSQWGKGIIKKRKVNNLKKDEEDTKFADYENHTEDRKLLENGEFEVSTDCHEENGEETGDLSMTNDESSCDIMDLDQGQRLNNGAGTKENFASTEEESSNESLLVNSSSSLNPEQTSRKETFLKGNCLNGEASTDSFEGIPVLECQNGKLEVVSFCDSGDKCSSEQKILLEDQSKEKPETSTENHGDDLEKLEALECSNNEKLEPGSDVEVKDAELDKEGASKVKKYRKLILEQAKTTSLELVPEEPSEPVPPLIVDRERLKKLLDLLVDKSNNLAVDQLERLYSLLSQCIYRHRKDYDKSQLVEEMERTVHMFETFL

As to `CC1(C2CC2)NC(=O)N(CC(=O)Nc2ccc(Br)c(S(=O)(=O)N3CCCCC3)c2)C1=O` (racemic), the IC50 is 63.1 µM in assay [1]; 0.316 µM in assay [2]; 50.1 µM in [3]; 20 µM in assay [4]; 0.501 µM in assay [5]; above 50.1 µM in assay [6]. For the same molecule, the IC50 was above 50.1 µM in assay [7]; 25.1 µM in assay [8]; 15.8 µM in assay [9]; above 50.1 µM in [10]; above 100 µM on Peregrin; 12.6 µM in assay [11]. For the same molecule, the concentration for half-maximal inhibition (IC50) is 2.51 µM in assay [12] and above 100 µM at CREB-binding protein. For the same molecule, the Selectivity ratio in the assay listed under Homo sapiens [13] and in the assay filed under Homo sapiens [14] was above 10 in each case.

What is called IC50 is the concentration that gives 50% inhibition.
